The values that follow come from article PMC12749539 (Scientific Reports, 2025).

The subject of data set [1] is Zika virus (ZIKV) MR766 strain. The data set is described as follows: EC50 dose-response in ZIKV-infected Vero cells. In kind it is cell-based. As to conditions: CC50/EC50, Vero cells. The procedure, abridged: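 Vero CCL-81 monolayers were seeded at 1.2 × 10⁶ cells per plate one day before. Serial dilutions of test compound in DMEM (methods: 50–0.2 µM; legend: 0.2–100 µM) were added together with ZIKV MR766 at 100 TCID50/mL. Plates were held 6 days at 37 °C and 5% CO2, with virus and cell controls. Crystal violet read viability. EC50 came from four-parameter logistic fit of triplicate data. SI = CC50/EC50.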

Data set [2] is described as follows: CC50 cytotoxicity in uninfected Vero cells. The class given is cell-based. As to conditions: African green monkey. The procedure, abridged:
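Vero CCL-81 cells in DMEM with 10% FBS were seeded at 1.2 × 10⁶ cells per plate one day ahead. Uninfected monolayers were exposed to serial dilutions of test compound in DMEM (50–0.2 µM) for 6 days at 37 °C and 5% CO2. Viability was read by crystal violet staining. CC50 came from four-parameter logistic nonlinear regression of triplicate data, with 95% CIs from log-transformed estimates.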

The subject of a further data set is ZIKV. As to conditions: read-out: previously reported EC50; anti-ZIKV; cited from earlier work.

For `CCCCC(CC)COC(=O)CC(C(=O)OCC(CC)CCCC)S(=O)(=O)O` (stereo not drawn) [Docusate Sodium], the “selectivity index (SI)” value in data set [1] was determined as 3.49. Moreover, it took 8.19 µM to reach half-maximal cytotoxicity in data set [2] (CC50 at 6 days).
As to `COC1=C[C@]23CCCN2CCc2cc4c(cc2[C@@H]3[C@@H]1O)OCO4` [Cephalotaxine], the concentration giving a half-maximal response (EC50) – broadly, the concentration giving half of the maximal effect – with ZIKV was 40 µM.
